We go through 19 molecules from ChEMBL document CHEMBL1123928, “Inhibition of human sputum elastase by substituted 2-pyrones” (J Med Chem, 1987).

Values after ≈ are worked out from the molar mass of the structure shown.

For one data set, the target named is pancreatic elastase (Sus scrofa, UniProt P00772+P08419). In words: Solubility against porcine pancreatic elastase. Format: ADME, protein assay. The note with it: pig. In outline: (§1)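 Single-point screen run under the HSE assay conditions (0.1 M HEPES, 0.5 M NaCl, 14.8% Me2SO, pH 7.5, 37 °C). One inhibitor concentration near its solubility limit: 25, 10, 1000 or 200 μM depending on compound. One substrate concentration at 0.29 Km; porcine elastase Km 2600 μM. Each run at least twice; p-nitrophenol read at 400 nm.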

The target of data set [1] is T1, trypsin (Serine protease 1) (Bos taurus, UniProt P00760).
T1 sequence (P00760 whole entry): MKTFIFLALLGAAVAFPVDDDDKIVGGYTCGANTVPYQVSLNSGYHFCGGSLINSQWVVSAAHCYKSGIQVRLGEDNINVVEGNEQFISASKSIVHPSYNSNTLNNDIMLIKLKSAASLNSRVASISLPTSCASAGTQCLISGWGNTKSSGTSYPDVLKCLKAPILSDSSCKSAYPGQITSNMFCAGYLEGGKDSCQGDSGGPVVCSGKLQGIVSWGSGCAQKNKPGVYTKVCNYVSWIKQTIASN
In words: Solubility against bovine trypsin. The data set is classed as ADME. As to conditions: cattle. In outline:
as §1

In a further data set the target is T2, Neutrophil elastase (Homo sapiens, UniProt P08246).
T2 sequence (P08246 whole entry): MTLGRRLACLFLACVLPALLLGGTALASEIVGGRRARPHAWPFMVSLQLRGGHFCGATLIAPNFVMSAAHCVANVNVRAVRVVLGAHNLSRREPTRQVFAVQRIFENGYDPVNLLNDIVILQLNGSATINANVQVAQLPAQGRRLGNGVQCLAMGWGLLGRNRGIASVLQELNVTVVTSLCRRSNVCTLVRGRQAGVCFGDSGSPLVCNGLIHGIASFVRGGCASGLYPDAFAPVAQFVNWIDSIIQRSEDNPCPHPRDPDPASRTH
The experiment in a line: (§2) Evaluated for inhibition of the human sputum elastase (HSE). In outline:
(§3)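 HSE from sputum prepared in 50 mM NaOAc/0.45 M NaCl pH 5.5. Assay in 0.1 M HEPES, 0.5 M NaCl, 14.8% Me2SO, pH 7.5, 37 °C. Inhibitor at two or more concentrations (4–250 μM depending on compound). […] Ki from Hanes–Woolf plots with Dixon-type replots.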

Data set [2] deals with alpha-chymotrypsin. In words: (§4) Solubility against bovine alpha-chymotrypsin. Format: ADME, Bos taurus. As to conditions: cattle. In outline: as §1
Data set [3] relates to alpha-chymotrypsin. The data set is described as §4. The data set is classed as ADME, organism-based, Bos taurus. The note with it: cattle. The method in brief:
as §1

Data set [4] is described as follows: Evaluated for Non-competitive inhibition of the human sputum elastase (HSE). The method in brief:
as §3

Data set [5] in a line: Evaluated for inhibition of the human sputum elastase (HSE) at 1000 micro M; No activity.
A short description of data set [6]: Evaluated for uncompetitive inhibition of the human sputum elastase (HSE). The method in brief:
as §3

A short description of data set [7]: as §2. The data set is classed as functional. In outline:
as §3

Turning to `CCOC(=O)C(=O)/C=C1\C=C(OC)C=C(O)O1`, the inhibitor concentration tested (near solubility limit) on pancreatic elastase and with alpha-chymotrypsin [2] was 200 µM throughout. In [1], the solubility (as a rule, how much of the substance goes into solution per volume) came out at 200 µM (≈ 48 µg/mL). Besides, affinity at Neutrophil elastase was put at a Ki of 120 µM.

Turning to `CCCCCCCCCCCC(=O)c1c(O)cc(CCCCCCCCCCC)oc1=O`, the solubility (with alpha-chymotrypsin [3]; in data set [1]) was 10 µM (≈ 4.49 µg/mL) each time. Further, the inhibitor concentration tested (near solubility limit) against pancreatic elastase is 10 µM.

With `CCCCCCCCC(=O)c1c(O)cc(CCCCCCCC)oc1=O`, the inhibitor concentration tested (near solubility limit) at pancreatic elastase and in the data set on alpha-chymotrypsin [2] was 25 µM each time. This molecule had a solubility in [1] of 25 µM (≈ 9.11 µg/mL). The Ki (in general, the dissociation constant of the complex between target and ligand, obtained from inhibition or displacement) at Neutrophil elastase was 4.6 µM.

For `CCCCCC(=O)c1c(O)cc(C)oc1=O`, the inhibitor concentration tested (near solubility limit) against pancreatic elastase and in the data set on alpha-chymotrypsin [2] was 200 µM each time. The same molecule showed a solubility in [1] of 200 µM (≈ 44.9 µg/mL). In addition, the Ki in [4] was found to be 2000 µM.

Regarding `CCCCCCCCCC(=O)c1c(O)cc(C)oc1=O`, the inhibitor concentration tested (near solubility limit) at pancreatic elastase and in the data set on alpha-chymotrypsin [2] was 200 µM in each case. This molecule also had a solubility in data set [1] of 200 µM (≈ 56.1 µg/mL). Also, the Ki in [4] amounted to 250 µM.

With `CCCCCCCC(=O)c1c(O)cc(C)oc1=O`, the inhibitor concentration tested (near solubility limit) against pancreatic elastase and in the data set on alpha-chymotrypsin [2] was 200 µM in each case. For the same molecule, the solubility in [1] worked out at 200 µM (≈ 50.5 µg/mL). Besides, in data set [4], the affinity corresponds to a Ki of 400 µM.

`CCCCCCCCCCCC(=O)c1c(O)cc(C)oc1=O`: the inhibitor concentration tested (near solubility limit) against pancreatic elastase and in the data set with alpha-chymotrypsin [2] was 200 µM in each case. Moreover, the concentration in solution in [1] (solubility) was 200 µM (≈ 61.7 µg/mL). The same molecule returned a Ki in data set [4] of 54 µM.

Consider `CCCCCC(=O)c1c(O)cc(CCCCC)oc1=O`, for which the inhibitor concentration tested (near solubility limit) on pancreatic elastase and in the data set with alpha-chymotrypsin [2] was 25 µM in each case. Besides, in data set [1], the solubility was determined as 25 µM (≈ 7.01 µg/mL). In data set [4], the affinity corresponds to a Ki of 67 µM.

As to `CCCCCCCC(=O)c1c(O)cc(CCCCCCC)oc1=O`, the inhibitor concentration tested (near solubility limit) at pancreatic elastase and with alpha-chymotrypsin [2] was 25 µM in each case. For the same molecule, the concentration in solution in [1] (solubility) came to 25 µM (≈ 8.41 µg/mL). Further, the Ki at Neutrophil elastase is 15 µM.

As to `CCCCOC(=O)C(=O)/C=C1\C=C(OC)C=C(O)O1`, the inhibitor concentration tested (near solubility limit) at pancreatic elastase and with alpha-chymotrypsin [2] was 200 µM in each case. In addition, in data set [1], the concentration in solution (solubility) came to 200 µM (≈ 53.7 µg/mL). Also, the Ki at Neutrophil elastase turned out to be 350 µM.

For `CCCCCCCCCc1cc(O)cc(=O)o1`, the inhibitor concentration tested (near solubility limit) on pancreatic elastase and in the data set with alpha-chymotrypsin [2] was 200 µM each time. Further, the solubility in data set [1] came to 200 µM (≈ 47.7 µg/mL). For the same molecule, the Ki at Neutrophil elastase amounted to 400 µM.

For `COC1=C/C(=C\C(=O)C(=O)O)OC(O)=C1`, the inhibitor concentration tested (near solubility limit) against pancreatic elastase and in the data set with alpha-chymotrypsin [2] was 1000 µM in each case. In addition, the concentration in solution in data set [1] (solubility) came to 1000 µM (≈ 212 µg/mL). In addition, the Ki result in data set [5] is “No inhibitory activity”.

For `CCCCCCCCCc1cc(OC)cc(=O)o1`, the inhibitor concentration tested (near solubility limit) against pancreatic elastase and in the data set with alpha-chymotrypsin [2] was 200 µM throughout. Besides, in [1], the solubility was found to be 200 µM (≈ 50.5 µg/mL). The molecule also displayed a Ki in [6] of 130 µM.

For the molecule `CCCCCCCc1cc(O)cc(=O)o1`, the inhibitor concentration tested (near solubility limit) on pancreatic elastase and with alpha-chymotrypsin [2] was 200 µM in each case. In data set [1], this molecule displayed a solubility of 200 µM (≈ 42.1 µg/mL). The molecule further came in with a Ki at Neutrophil elastase of 1100 µM.

For the molecule `CCCCCCCc1cc(OC)cc(=O)o1`, the inhibitor concentration tested (near solubility limit) against pancreatic elastase and in the data set with alpha-chymotrypsin [2] was 200 µM in each case. Moreover, in [1], the solubility was 200 µM (≈ 44.9 µg/mL). In data set [6], this molecule had a Ki of 140 µM.

For `CCCCCCCCCCCc1cc(O)cc(=O)o1`, the inhibitor concentration tested (near solubility limit) on pancreatic elastase and in the data set with alpha-chymotrypsin [2] was 200 µM each time. Also, the concentration in solution in data set [1] (solubility) came to 200 µM (≈ 53.3 µg/mL). The molecule further had a Ki in [7] of 83 µM.

`CCCCCc1cc(O)cc(=O)o1`: the inhibitor concentration tested (near solubility limit) on pancreatic elastase and in the data set with alpha-chymotrypsin [2] was 200 µM in each case. This molecule displayed a solubility in data set [1] of 200 µM (≈ 36.4 µg/mL). For the same molecule, affinity on Neutrophil elastase was put at a Ki of 1700 µM.

With `CCCCCCCCCC(=O)c1c(O)cc(CCCCCCCCC)oc1=O`, the inhibitor concentration tested (near solubility limit) against pancreatic elastase and in the data set with alpha-chymotrypsin [2] was 25 µM throughout. In data set [1], this molecule showed a solubility of 25 µM (≈ 9.81 µg/mL). For the same molecule, affinity at Neutrophil elastase was put at a Ki of 7.9 µM.

As to `CCCCCOC(=O)C(=O)/C=C1\C=C(OC)C=C(O)O1`, the inhibitor concentration tested (near solubility limit) on pancreatic elastase and in the data set with alpha-chymotrypsin [2] was 200 µM throughout. The solubility in [1] turned out to be 200 µM (≈ 56.5 µg/mL). Further, on Neutrophil elastase, affinity was put at a Ki of 410 µM.
